Test results reported in PMC6684259 (Current biology : CB, 2019).

Tests used:
Eg5 (kinesin-5) [1] = molecular target: T1, Eg5 (kinesin-5) (Xenopus laevis, UniProt P28025); assay: microtubule shrinkage assay with purified Eg5M in AMPPNP; assay type: biochemical
T1 sequence (P28025 1-368): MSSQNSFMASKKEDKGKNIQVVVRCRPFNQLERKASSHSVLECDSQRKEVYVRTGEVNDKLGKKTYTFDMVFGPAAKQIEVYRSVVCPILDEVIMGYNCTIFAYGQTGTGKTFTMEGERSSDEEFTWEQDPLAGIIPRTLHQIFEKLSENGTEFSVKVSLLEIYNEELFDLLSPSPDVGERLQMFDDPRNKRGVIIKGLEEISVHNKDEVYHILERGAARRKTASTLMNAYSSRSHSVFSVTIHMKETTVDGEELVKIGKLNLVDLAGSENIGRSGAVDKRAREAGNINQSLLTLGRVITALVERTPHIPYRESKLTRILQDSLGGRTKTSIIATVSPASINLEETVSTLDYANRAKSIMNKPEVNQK

Eg5 (kinesin-5) [2] = molecular target: T1, Eg5 (kinesin-5); assay: microtubule shrinkage assay with purified Eg5M plus inhibitor; assay type: biochemical
Method in brief: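 Shrinkage run in BRB80 with oxygen scavenger and 0.2 mg/mL casein. Microtubules are grown from Cy5/biotin GMPCPP seeds with TMR-labeled bovine brain tubulin, 5 mM Mg-ATP and 2 mM Mg-GTP, ±His-purified motor (E. coli-expressed), for 20 min at 37°C. Catastrophe is triggered by flowing in 22°C tubulin-free buffer holding the same motor concentration. Shrinkage velocities come from tracked ends imaged on stage.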

Row | SMILES | microtubule shrinkage assay with purified Eg5M in AMPPNP (TIRF) (Eg5 (kinesin-5) [1]) | microtubule shrinkage assay with purified Eg5M plus inhibitor (TIRF) (Eg5 (kinesin-5) [2])
1 | Nc1ncnc2c1ncn2[C@@H]1O[C@H](CO[P@](=O)(O)O[P@](=O)(O)NP(=O)(O)O)[C@@H](O)[C@H]1O [AMPPNP] | 0.5 nm/s | 
2 | CC(C)(C)c1ccc2cc(C#N)c(C#N)cc2c1 [BRD9876] |  | 0.2 nm/s
